Experimental data from ChEMBL document CHEMBL1125400, “Synthesis and antibacterial activity of some novel 6-methyl- and 6-propenyl-substituted carbapenems” (J Med Chem, 1992).
Converted amounts (≈) assume the structure as drawn. “And” between values parts separate entries of the source, which are not always exact repeats. Equal values may be shown once.

Tests used:
[1] = Half-life by UV spectrophotometry; format: ADME; conditions: for half-life: read-out: Stability (converted)
In short: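 Chemical stability in solution: about 10^-4 M compound in 0.07 M phosphate buffer, pH 7.4, held at 37 °C. Decay followed by UV spectrophotometry; half-life reported in hours.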

Pseudomonas aeruginosa [2] = test: In vitro antibacterial activity against Pseudomonas aeruginosa (A9843); format: functional
In short: (§1)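 Broth microdilution MIC in Nutrient Broth with a final inoculum of 5.0 × 10^5 CFU/mL. Trays incubated 18 h at 35 °C. MIC taken as the lowest antibiotic concentration inhibiting bacterial growth, in µg/mL.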

Providencia rettgeri [3] = test: In vitro antibacterial activity against Providencia rettgeri (A22424); format: functional; in short: as §1
Streptococcus pyogenes = test: In vitro antibacterial activity against Streptococcus pyogenes (A9604); format: functional
In short: (§2)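 Streptococcal MIC by broth microdilution in Todd-Hewitt Broth with a final inoculum of 5.0 × 10^5 CFU/mL. Trays incubated 18 h at 35 °C. Endpoint is the lowest concentration preventing growth, in µg/mL.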

Escherichia coli [4] = test: In vitro antibacterial activity against Escherichia coli (A15119); format: functional; in short: as §1
Enterobacter cloacae = test: In vitro antibacterial activity against Enterobacter cloacae (A9659); format: functional; in short: as §1
Klebsiella pneumoniae [5] = test: In vitro antibacterial activity against Klebsiella pneumoniae (A9664); format: functional; in short: as §1
Mus musculus = test: Protective dose when administered orally for 50 percent of the mice tested. Mice were treated twice, at 0 and 2 hour after infection with Escherichia coli; format: functional; conditions: po, read-out: PD50
In short: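 Mice infected with E. coli and given test agent orally twice, at 0 and 2 h after infection. PD50 is the dose protecting 50% of animals, expressed as mg/kg per dose.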

Proteus vulgaris = test: In vitro antibacterial activity against Proteus vulgaris (A21559); format: functional; in short: as §1
Staphylococcus aureus = test: In vitro antibacterial activity against Staphylococcus aureus (A9537); format: functional; in short: as §1
Enterococcus faecalis = test: In vitro antibacterial activity against Streptococcus faecalis (A20688); format: functional; in short: as §2
Streptococcus pneumoniae = test: In vitro antibacterial activity against Streptococcus pneumoniae (A9585); format: functional; in short: as §2
Escherichia coli [6] = test: In vitro evaluation for the antibacterial activity […] in e) Escherichia coli (A15119); format: functional
Pseudomonas aeruginosa [7] = test: In vitro evaluation for the antibacterial activity […] in Pseudomonas aeruginosa (A9843); format: functional
Klebsiella pneumoniae [8] = test: In vitro evaluation for the antibacterial activity […] in Klebsiella pneumoniae (A9664); format: functional
Providencia rettgeri [9] = test: IIn vitro antibacterial activity against Providencia rettgeri (A22424); format: functional; in short: as §1
[10] = Pseudomonas aeruginosa, read-out: MIC
[11] = Providencia rettgeri, read-out: MIC
[12] = Streptococcus pyogenes, read-out: MIC

Row | Compound | Stability [1] | half-life [1] | MIC (Pseudomonas aeruginosa [2]) | MIC (Pseudomonas aeruginosa [2]; [10]) | MIC (Providencia rettgeri [3]) | MIC (Providencia rettgeri [3]; [11]) | MIC (Streptococcus pyogenes) | MIC (Escherichia coli [4]) | MIC (Enterobacter cloacae) | MIC (Klebsiella pneumoniae [5]) | ED50 (Mus musculus) | MIC (Proteus vulgaris) | MIC (Staphylococcus aureus) | MIC (Streptococcus pyogenes; [12]) | MIC (Enterococcus faecalis) | MIC (Streptococcus pneumoniae) | MIC (Escherichia coli [6]) | MIC (Pseudomonas aeruginosa [7]) | MIC (Klebsiella pneumoniae [8]) | MIC (Providencia rettgeri [9])
1 | C=CC(O)[C@H]1C(=O)N2C(C(=O)O)=C(SCc3ccccn3)[C@H](C)[C@H]12 (stereo partly specified) | 72 h | 72 h | 125 µg/mL (≈ 361 µM) | 125 µg/mL (≈ 361 µM) | 2 µg/mL (≈ 5.77 µM) | 2 µg/mL (≈ 5.77 µM) | 0.25 µg/mL and 0.56 µg/mL | – | – | – | – | – | – | – | – | – | – | – | – | –
2 | C[C@@H](O)[C@H]1C(=O)N2C(C(=O)O)=C(SCc3cccnc3)[C@H](C)[C@H]12 | – | 65 h | – | 125 µg/mL (≈ 374 µM) | – | 16 µg/mL (≈ 47.8 µM) | – | 0.016 µg/mL (≈ 0.0478 µM) | 0.13 µg/mL (≈ 0.389 µM) | 0.13 µg/mL (≈ 0.389 µM) | 17 mg/kg | 0.03 µg/mL (≈ 0.0897 µM) | 0.016 µg/mL (≈ 0.0478 µM) | 0.016 µg/mL (≈ 0.0478 µM) | 2 µg/mL (≈ 5.98 µM) | 0.016 µg/mL (≈ 0.0478 µM) | – | – | – | –
3 | C[C@H]1C(SCc2ccccn2)=C(C(=O)O)N2C(=O)[C@H](/C=C/CNc3ccccc3)[C@@H]12 | – | 35 h | – | 64 µg/mL (≈ 152 µM) | – | 64 µg/mL (≈ 152 µM) | – | 32 µg/mL (≈ 75.9 µM) | 64 µg/mL (≈ 152 µM) | 64 µg/mL (≈ 152 µM) | – | 64 µg/mL (≈ 152 µM) | 0.25 µg/mL (≈ 0.593 µM) | – | > 64 µg/mL | – | – | – | – | –
4 | C[C@@H](N)[C@H]1C(=O)N2C(C(=O)O)=C(SCc3cccnc3)[C@H](C)[C@H]12 | – | 3 h | – | 1 µg/mL (≈ 3 µM) | – | 2 µg/mL (≈ 6 µM) | – | – | 0.06 µg/mL (≈ 0.18 µM) | 0.13 µg/mL (≈ 0.39 µM) | 8 mg/kg | 0.016 µg/mL (≈ 0.048 µM) | 2 µg/mL (≈ 6 µM) | 4 µg/mL (≈ 12 µM) | 63 µg/mL (≈ 189 µM) | 4 µg/mL (≈ 12 µM) | 0.03 µg/mL (≈ 0.09 µM) | – | – | –
5 | C[C@H]1C(SCc2cccnc2)=C(C(=O)O)N2C(=O)[C@H](CN)[C@@H]12 | – | 1.5 h | – | 1 µg/mL (≈ 3.13 µM) | – | 0.25 µg/mL (≈ 0.783 µM) | – | – | 0.016 µg/mL (≈ 0.0501 µM) | 0.03 µg/mL (≈ 0.0939 µM) | > 25 mg/kg | 0.016 µg/mL (≈ 0.0501 µM) | 0.5 µg/mL (≈ 1.57 µM) | 0.5 µg/mL (≈ 1.57 µM) | 125 µg/mL (≈ 391 µM) | 0.5 µg/mL (≈ 1.57 µM) | 0.008 µg/mL (≈ 0.025 µM) | – | – | –
6 | C[C@H]1C(SCc2ccccn2)=C(C(=O)O)N2C(=O)[C@H](/C=C/CN=[N+]=[N-])[C@@H]12 | – | 21 h | – | – | – | 32 µg/mL (≈ 86.2 µM) | – | 8 µg/mL (≈ 21.5 µM) | 32 µg/mL (≈ 86.2 µM) | 16 µg/mL (≈ 43.1 µM) | – | 8 µg/mL (≈ 21.5 µM) | 0.06 µg/mL (≈ 0.162 µM) | 0.03 µg/mL (≈ 0.0808 µM) | 32 µg/mL (≈ 86.2 µM) | 0.03 µg/mL (≈ 0.0808 µM) | – | 125 µg/mL (≈ 337 µM) | – | –
7 | C[C@H]1C(SCc2ccccn2)=C(C(=O)O)N2C(=O)[C@H](/C=C/CO)[C@@H]12 | – | 21 h | – | 125 µg/mL (≈ 361 µM) | – | 16 µg/mL (≈ 46.2 µM) | – | 8 µg/mL (≈ 23.1 µM) | 32 µg/mL (≈ 92.4 µM) | 16 µg/mL (≈ 46.2 µM) | – | 8 µg/mL (≈ 23.1 µM) | 1 µg/mL (≈ 2.89 µM) | 0.06 µg/mL (≈ 0.173 µM) | 125 µg/mL (≈ 361 µM) | 0.13 µg/mL (≈ 0.375 µM) | – | – | – | –
8 | C[C@H]1C(SCc2cccnc2)=C(C(=O)O)N2C(=O)[C@H](CO)[C@@H]12 | – | 45 h | – | 125 µg/mL (≈ 390 µM) | – | – | – | – | 0.06 µg/mL (≈ 0.187 µM) | – | 7 mg/kg | 0.13 µg/mL (≈ 0.406 µM) | 0.008 µg/mL (≈ 0.025 µM) | 0.004 µg/mL (≈ 0.0125 µM) | 4 µg/mL (≈ 12.5 µM) | 0.002 µg/mL (≈ 0.00624 µM) | 0.016 µg/mL (≈ 0.0499 µM) | – | 0.06 µg/mL (≈ 0.187 µM) | 0.5 µg/mL (≈ 1.56 µM)
